Bioassay records from PubChem BioAssay.
XiGFP reactiv = activators of inactive X chromosome reactivation, primary screen, imaging, XiGFP fibroblasts, GFP high-content imaging, set 2. AID 743238, 2013. activation, % at 7.58 µM. 360,000 tested, 0.055% active. XiGFP mouse fibroblasts, % GFP-positive cells imaging, 3 d; cells co-treated with 5-aza-dC sensitizer; scaled so ellipticine positive control = 100%;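 active = mean normalized replicate activation at least 10% and every replicate at or above 10%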;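 also: 0% = median of on-plate neutral control wells and 100% = ellipticine 6 µM median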
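System: SV40-immortalized XiGFP fibroblast cells, line 68-5-11 / Incubation: 3-day compound exposure, then 15 min fixation at room temperature / Compound: single concentration per compound, delivered by pin transfer / Buffer or medium: DMEM plus 5-aza-dC sensitizer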
FN deposit inh = inhibitors of fibronectin matrix deposition, primary screen, AH1F cells, Alexa488-fibronectin fluorescence, plate reader; 350,000 tested, 0.086% active; inhibition, % at 12.6 µM; AH1F fibroblasts, overnight;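 active = mean inhibition across replicates of 30% or more, regardless of how many single replicates reach that level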;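 also: positive control wells lacked labelled fibronectin entirely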
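test system = AH1F fibroblasts assembling fluorescent fibronectin matrix | quantity = 10000 AH1F cells per well | buffer or medium = DMEM plus 2% serum, read in PBS | doses = single dose, pinned | incubation = 1 h cell attachment, overnight exposure to compound and label | detection = fluorescence at 485 nm excitation, 525 nm emission | read-out basis = inhibition from reduced deposited-fibronectin fluorescence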
EWS-Fli inh = EWS/Fli-driven NR0B1 reporter inhibitors, primary screen, A673 cells, NR0B1 luciferase, luminescence, MLPCN library; viability-normalised; 350,000 tested, 0.67% active; inhibition, % at 12.6 µM;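 active = mean inhibition of at least 50% after viability correction, with every replicate also passing that limit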;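 also: firefly luciferase signal divided by Alamar Blue viability fluorescence both relative to DMSO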
TROY signal inh = inhibitors of TROY-driven NF-kB signaling, primary screen, Q293 LMP1-TROYcd cells, NF-kB luciferase, uHTS | Q293 LMP1-TROYcd NF-kB luciferase reporter, 4 h | inhibition, % at 10 µM | 360,000 tested, 0.98% active | AID 1347056, 2019;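 active = compounds whose plate-normalised and pattern-corrected inhibition of the luciferase reporter signal at the single screening dose is 50% or more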
LGR2 inh = inhibitors of bursicon-induced LGR2 CRE-luciferase signal, primary screen, cell-based, HEK293, CRE-luciferase reporter, bursicon stimulation; Drosophila bursicon receptor LGR2 (rickets); bursicon-stimulated, 4 h; inhibition, % at 9.99 µM; 380,000 tested, 0.35% active;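 active = drop in luminescence signal, shown as inhibition above about 50% in the replicate tests, limit read from the data, passing the limit was not always enough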;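 also: agonist challenge used bursicon conditioned medium at about half maximal strength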
TWEAK Fn14 block = inhibitors of TWEAK-Fn14 signaling, primary screen, luciferase reporter cells, uHTS. TWEAK-stimulated Fn14 reporter cells, luciferase luminescence, 8 h. inhibition, % at 10 µM. 360,000 tested, 2% active. AID 1159606, 2016; in the data active = inhibition above about 50%
* marks the source's active call; other numbers are inactive results. The list is not random: actives were taken first. Their share in the collection is about 2.3%.

For O=C(Nc1ccc(N2CCOCC2)cc1)c1cnsn1 the results were TROY signal inh 72* and TWEAK Fn14 block 95*.
For Cc1ccccc1-n1c(C)cc(/C=C2/C(=N)N3C(c4ccccc4)=CSC3=NC2=O)c1C the results were XiGFP reactiv 0, FN deposit inh -16, EWS-Fli inh -7, TROY signal inh 8, LGR2 inh -12 and TWEAK Fn14 block 55*.
Cc1ccc(S(=O)(=O)Nc2ccc(Br)cc2C(NCC(=O)O)c2ccccc2)cc1 (stereo unspecified) was read as XiGFP reactiv 0, TROY signal inh 0, LGR2 inh -1 and TWEAK Fn14 block 12.
CC(C)(C)c1ccc(C(=O)Nc2sc3c(c2C(=O)O)CCC3)cc1 was read as XiGFP reactiv 0, FN deposit inh -7, EWS-Fli inh 23, TROY signal inh 62*, LGR2 inh 39 and TWEAK Fn14 block 88*.
CC(=O)N(C)C[C@@H]1Oc2ncc(C#Cc3ccccc3)cc2C(=O)N([C@@H](C)CO)C[C@H]1C was read as XiGFP reactiv 0, EWS-Fli inh -2 and LGR2 inh -9.
Screening O=C(N/N=C/c1ccc(O)cc1)Nc1cccc2nsnc12 returned XiGFP reactiv 0, FN deposit inh 9, EWS-Fli inh -8, TROY signal inh 37, LGR2 inh 4 and TWEAK Fn14 block 63*.
`N=c1c(S(=O)(=O)c2ccc(Br)cc2)cc2c(=O)n3ccccc3nc2n1Cc1ccco1` gave XiGFP reactiv 1, FN deposit inh 4, TROY signal inh 29, LGR2 inh 10 and TWEAK Fn14 block 46.
Screening OC[C@H]1[C@@H](c2ccc(-c3cccnc3)cc2)[C@@H]2CN(CC3CCOCC3)CCCCN12 returned EWS-Fli inh -4.
O=C(NCCn1cc(SCc2ccc(F)cc2)c2ccccc21)c1ccccc1F was read as TROY signal inh 28 and TWEAK Fn14 block 51*.
For O=S(=O)(/C=C/C=C/S(=O)(=O)c1ccccc1)c1ccccc1 the results were XiGFP reactiv 4, FN deposit inh 34*, EWS-Fli inh 65*, TROY signal inh 46, LGR2 inh 46 and TWEAK Fn14 block 93*.
COc1ccccc1NS(=O)(=O)c1cc(NC(=O)c2ccc3ccccc3n2)ccc1Cl was read as XiGFP reactiv 0, FN deposit inh 5, TROY signal inh 6, LGR2 inh -7 and TWEAK Fn14 block 19.
For O=C1c2cccc3cc([N+](=O)[O-])cc(c23)C(=O)N1CCN1CCCC1 the results were XiGFP reactiv 0, FN deposit inh 1, EWS-Fli inh 69*, TROY signal inh -27, LGR2 inh 32 and TWEAK Fn14 block -43.
`C[C@H](CO)N1C[C@H](C)[C@H](CN(C)S(C)(=O)=O)Oc2c(NC(=O)C3CCCCC3)cccc2C1=O` gave XiGFP reactiv -1, FN deposit inh -4, EWS-Fli inh -4 and LGR2 inh 2.
COc1cc(Nc2nc(-c3ccccc3)c3cc(C)ccc3n2)cc(OC)c1OC was read as FN deposit inh -14, TROY signal inh -13 and TWEAK Fn14 block 69*.
